Assay results reported in ChEMBL document CHEMBL1817554, “Design of HIV-1 protease inhibitors with C3-substituted hexahydrocyclopentafuranyl urethanes as P2-ligands: synthesis, biological evaluation, and protein-ligand X-ray crystal structure” (J Med Chem, 2011).

Each compound was assayed on Human immunodeficiency virus 1 (assay: Ratio of IC50 for Human immunodeficiency virus 1 MDR/C to IC50 for wild-type Human immunodeficiency virus 1 ERS104pre).
Type: functional

| Structure (SMILES) | Ratio IC50 |
| --- | --- |
| CC(C)CN(C[C@@H](O)[C@H](Cc1ccccc1)NC(=O)O[C@H]1CCOC1)S(=O)(=O)c1ccc(N)cc1 | 9 |

The compounds below were run on Human immunodeficiency virus 1 (assay: Ratio of IC50 for Human immunodeficiency virus 1 MDR/TM to IC50 for wild-type Human immunodeficiency virus 1 ERS104pre).
Type: functional

| Structure (SMILES) | Ratio IC50 |
| --- | --- |
| CC(C)CN(C[C@@H](O)[C@H](Cc1ccccc1)NC(=O)O[C@H]1CCOC1)S(=O)(=O)c1ccc(N)cc1 | 6 |

These compounds were tested on Human immunodeficiency virus 1 (assay: Antiviral activity against multidrug-resistant Human immunodeficiency virus 1 subtype B harboring protease L10I, L33I, M36I, M46I, F53L, K55R, I62 V, L63P, A71 V, G73S, V82A, L90M, I93L mutation infected in PHA-stimulated human PBMC assessed as inhibition of p24 Gag protein production).
Type: functional, organism-based
How it was run: (§1)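 PHA-stimulated PBMCs served as target cells, and inhibition of p24 Gag protein production was the end point. Fold change was taken against the wild-type HIV-1ERS104pre IC50. Each assay was run in duplicate or triplicate. Values are means (±1 standard deviation) from three independent experiments.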

| Structure (SMILES) | IC50 |
| --- | --- |
| CC(C)CN(C[C@@H](O)[C@H](Cc1ccccc1)NC(=O)O[C@H]1CCOC1)S(=O)(=O)c1ccc(N)cc1 | 930 nM |
| COc1ccc(S(=O)(=O)N(CC(C)C)C[C@@H](O)[C@H](Cc2ccccc2)NC(=O)O[C@@H]2C[C@@H]3[C@@H](O)CO[C@@H]3C2)cc1 | 29 nM |
| COc1ccc(S(=O)(=O)N(CC(C)C)C[C@@H](O)[C@H](Cc2ccccc2)NC(=O)O[C@@H]2C[C@@H]3[C@H](O)CO[C@@H]3C2)cc1 | > 1000 nM |

These compounds were tested on Human immunodeficiency virus 1 (assay: Antiviral activity against multidrug-resistant Human immunodeficiency virus 1 MDR/C harboring protease L10I, I15 V, K20R, L24I, M36I, M46L, I54V, I62 V, L63P, K70Q, V82A, L89 M mutation infected in PHA-stimulated human PBMC assessed as inhibition of p24 Gag protein production).
Type: functional, organism-based
How it was run: as §1

| Structure (SMILES) | IC50 |
| --- | --- |
| CC(C)CN(C[C@@H](O)[C@H](Cc1ccccc1)NC(=O)O[C@H]1CCOC1)S(=O)(=O)c1ccc(N)cc1 | 260 nM |
| COc1ccc(S(=O)(=O)N(CC(C)C)C[C@@H](O)[C@H](Cc2ccccc2)NC(=O)O[C@@H]2C[C@@H]3[C@@H](O)CO[C@@H]3C2)cc1 | 22 nM |
| COc1ccc(S(=O)(=O)N(CC(C)C)C[C@@H](O)[C@H](Cc2ccccc2)NC(=O)O[C@@H]2C[C@@H]3[C@H](O)CO[C@@H]3C2)cc1 | > 1000 nM |

The compounds below were run on Human immunodeficiency virus 1 (assay: Antiviral activity against multidrug-resistant Human immunodeficiency virus 1 MDR/TM harboring protease L10I, K14R, R41K, M46L, I54V, L63P, A71V, V82A, L90M, I93L mutation infected in PHA-stimulated human PBMC assessed as inhibition of p24 Gag protein production).
Type: functional, organism-based
How it was run: as §1

| Structure (SMILES) | IC50 |
| --- | --- |
| CC(C)CN(C[C@@H](O)[C@H](Cc1ccccc1)NC(=O)O[C@H]1CCOC1)S(=O)(=O)c1ccc(N)cc1 | 190 nM |
| COc1ccc(S(=O)(=O)N(CC(C)C)C[C@@H](O)[C@H](Cc2ccccc2)NC(=O)O[C@@H]2C[C@@H]3[C@@H](O)CO[C@@H]3C2)cc1 | 3.1 nM |
| COc1ccc(S(=O)(=O)N(CC(C)C)C[C@@H](O)[C@H](Cc2ccccc2)NC(=O)O[C@@H]2C[C@@H]3[C@H](O)CO[C@@H]3C2)cc1 | 41 nM |

The compounds below were run on Human immunodeficiency virus 1 (assay: Antiviral activity against multidrug-resistant Human immunodeficiency virus 1 MDR/G harboring protease L10I, V11I, T12E, I15 V, L19I, R41K, M46L, L63P, A71T, V82A, L90 M mutation infected in PHA-stimulated human PBMC assessed as inhibition of p24 Gag protein production).
Type: functional, organism-based
How it was run: as §1

| Structure (SMILES) | IC50 |
| --- | --- |
| CC(C)CN(C[C@@H](O)[C@H](Cc1ccccc1)NC(=O)O[C@H]1CCOC1)S(=O)(=O)c1ccc(N)cc1 | 380 nM |
| COc1ccc(S(=O)(=O)N(CC(C)C)C[C@@H](O)[C@H](Cc2ccccc2)NC(=O)O[C@@H]2C[C@@H]3[C@@H](O)CO[C@@H]3C2)cc1 | 4.5 nM |
| COc1ccc(S(=O)(=O)N(CC(C)C)C[C@@H](O)[C@H](Cc2ccccc2)NC(=O)O[C@@H]2C[C@@H]3[C@H](O)CO[C@@H]3C2)cc1 | 270 nM |

Each compound was assayed on Human immunodeficiency virus 1 (assay: Antiviral activity against wild type Human immunodeficiency virus 1 ERS104pre infected in PHA-stimulated human PBMC assessed as inhibition of p24 Gag protein production).
Type: functional, organism-based
How it was run: as §1

| Structure (SMILES) | IC50 |
| --- | --- |
| COc1ccc(S(=O)(=O)N(CC(C)C)C[C@@H](O)[C@H](Cc2ccccc2)NC(=O)O[C@@H]2C[C@@H]3[C@@H](O)CO[C@@H]3C2)cc1 | 2.9 nM |
| COc1ccc(S(=O)(=O)N(CC(C)C)C[C@@H](O)[C@H](Cc2ccccc2)NC(=O)O[C@@H]2C[C@@H]3[C@H](O)CO[C@@H]3C2)cc1 | 20 nM |

What follows are compounds tested on Human immunodeficiency virus 1 (assay: Ratio of IC50 for Human immunodeficiency virus 1 MDR/G to IC50 for wild-type Human immunodeficiency virus 1 ERS104pre).
Type: functional
How it was run: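 Antiviral IC50s measured against each multidrug-resistant clinical isolate and wild-type HIV-1ERS104pre in PHA-stimulated PBMCs as target cells, with inhibition of p24 Gag production as the end point. The fold change is the isolate IC50 divided by the wild-type IC50. Assays were run in duplicate or triplicate; values are means (±1 SD) of three independent experiments.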

| Structure (SMILES) | Ratio IC50 |
| --- | --- |
| CC(C)CN(C[C@@H](O)[C@H](Cc1ccccc1)NC(=O)O[C@H]1CCOC1)S(=O)(=O)c1ccc(N)cc1 | 12 |

These compounds were tested on Human immunodeficiency virus 1 (assay: Antiviral activity against Human immunodeficiency virus 1 LAI infected in human MT2 cells by MTT assay).

| Structure (SMILES) | IC50 |
| --- | --- |
| CC(C)CN(C[C@@H](O)[C@H](Cc1ccccc1)NC(=O)O[C@@H]1C[C@@H]2[C@H](O)CO[C@@H]2C1)S(=O)(=O)c1ccc(CO)cc1 | 19 nM |
| CC(C)CN(C[C@@H](O)[C@H](Cc1ccccc1)NC(=O)O[C@@H]1C[C@@H]2[C@@H](O)CO[C@@H]2C1)S(=O)(=O)c1ccc(N)cc1 | 36 nM |
| COc1ccc(S(=O)(=O)N(CC(C)C)C[C@@H](O)[C@H](Cc2ccccc2)NC(=O)O[C@@H]2C[C@@H]3C(=O)CO[C@@H]3C2)cc1 | 14 nM |
| COc1ccc(S(=O)(=O)N(CC(C)C)C[C@@H](O)[C@H](Cc2ccccc2)NC(=O)O[C@@H]2C[C@@H]3[C@H](OC)CO[C@@H]3C2)cc1 | 37 nM |
| COc1ccc(S(=O)(=O)N(CC(C)C)C[C@@H](O)[C@H](Cc2ccccc2)NC(=O)O[C@@H]2C[C@@H]3[C@@H](O)CO[C@@H]3C2)cc1 | 2.9 nM |
| COc1ccc(S(=O)(=O)N(CC(C)C)C[C@@H](O)[C@H](Cc2ccccc2)NC(=O)O[C@@H]2C[C@@H]3[C@H](C)CO[C@@H]3C2)cc1 | 25 nM |
| CC(C)CN(C[C@@H](O)[C@H](Cc1ccccc1)NC(=O)O[C@@H]1C[C@@H]2[C@H](O)CO[C@@H]2C1)S(=O)(=O)c1ccc(N)cc1 | 25 nM |
| COc1ccc(S(=O)(=O)N(CC(C)C)C[C@@H](O)[C@H](Cc2ccccc2)NC(=O)O[C@@H]2C[C@@H]3[C@H](O)CO[C@@H]3C2)cc1 | 7 nM |
| COc1ccc(S(=O)(=O)N(CC(C)C)C[C@@H](O)[C@H](Cc2ccccc2)NC(=O)O[C@@H]2C[C@@H]3[C@@H](OC)CO[C@@H]3C2)cc1 | 3.4 nM |

Each compound was assayed against Protease (Human immunodeficiency virus 1, UniProt Q9YQ12) (assay: Inhibition of Human immunodeficiency virus 1 protease assessed as release of fluorescent N-terminal tripeptide using fluorogenic substrate by continuous fluorometric assay).
Chain of Protease (Q9YQ12 whole entry): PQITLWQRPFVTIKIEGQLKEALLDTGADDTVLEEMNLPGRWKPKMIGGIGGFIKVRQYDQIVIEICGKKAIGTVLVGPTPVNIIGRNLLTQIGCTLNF

| Structure (SMILES) | Ki |
| --- | --- |
| CC(C)CN(C[C@@H](O)[C@H](Cc1ccccc1)NC(=O)O[C@@H]1C[C@@H]2[C@H](O)CO[C@@H]2C1)S(=O)(=O)c1ccc(CO)cc1 | 0.06 nM |
| CC(C)CN(C[C@@H](O)[C@H](Cc1ccccc1)NC(=O)O[C@@H]1C[C@@H]2[C@@H](O)CO[C@@H]2C1)S(=O)(=O)c1ccc(N)cc1 | 0.006 nM |
| COc1ccc(S(=O)(=O)N(CC(C)C)C[C@@H](O)[C@H](Cc2ccccc2)NC(=O)O[C@@H]2C[C@@H]3[C@H](N(C)C)CO[C@@H]3C2)cc1 | 12.5 nM |
| COc1ccc(S(=O)(=O)N(CC(C)C)C[C@@H](O)[C@H](Cc2ccccc2)NC(=O)O[C@@H]2C[C@@H]3C(=O)CO[C@@H]3C2)cc1 | 0.95 nM |
| COc1ccc(S(=O)(=O)N(CC(C)C)C[C@@H](O)[C@H](Cc2ccccc2)NC(=O)O[C@@H]2C[C@@H]3[C@H](OC)CO[C@@H]3C2)cc1 | 0.39 nM |
| COc1ccc(S(=O)(=O)N(CC(C)C)C[C@@H](O)[C@H](Cc2ccccc2)NC(=O)O[C@@H]2C[C@@H]3[C@H](C)CO[C@@H]3C2)cc1 | 0.16 nM |
| COc1ccc(S(=O)(=O)N(CC(C)C)C[C@@H](O)[C@H](Cc2ccccc2)NC(=O)O[C@@H]2C[C@@H]3[C@@H](C)CO[C@@H]3C2)cc1 | 0.017 nM |
| CC(C)CN(C[C@@H](O)[C@H](Cc1ccccc1)NC(=O)O[C@@H]1C[C@@H]2[C@H](O)CO[C@@H]2C1)S(=O)(=O)c1ccc(N)cc1 | 0.079 nM |
| COc1ccc(S(=O)(=O)N(CC(C)C)C[C@@H](O)[C@H](Cc2ccccc2)NC(=O)O[C@@H]2C[C@@H]3[C@H](O)CO[C@@H]3C2)cc1 | 0.077 nM |
| COc1ccc(S(=O)(=O)N(CC(C)C)C[C@@H](O)[C@H](Cc2ccccc2)NC(=O)O[C@@H]2C[C@@H]3[C@@H](OC)CO[C@@H]3C2)cc1 | 0.006 nM |

Each compound was assayed on Human immunodeficiency virus 1 (assay: Ratio of IC50 for Human immunodeficiency virus 1 MDR/B to IC50 for wild-type Human immunodeficiency virus 1 ERS104pre).
Type: functional

| Structure (SMILES) | Ratio IC50 |
| --- | --- |
| CC(C)CN(C[C@@H](O)[C@H](Cc1ccccc1)NC(=O)O[C@H]1CCOC1)S(=O)(=O)c1ccc(N)cc1 | 31 |
